Reference: ChEMBL document CHEMBL3526004, “Interaction of silymarin flavonolignans with organic anion-transporting polypeptides” (Drug Metab Dispos, 2013)

Columns and labels:
[1] = molecular target: T1, Solute carrier organic anion transporter family member 2B1 (Homo sapiens, UniProt O94956); assay: Inhibition of OATP2B1 (unknown origin) expressed in MDCK2 cells assessed as reduction of [3H]estrone-3-sulfate uptake at 10 uM after 3 mins by beta-counting; assay type: ADME, cell-based; settings: mdck-ii, 0.05 h
T1 sequence (O94956 whole entry): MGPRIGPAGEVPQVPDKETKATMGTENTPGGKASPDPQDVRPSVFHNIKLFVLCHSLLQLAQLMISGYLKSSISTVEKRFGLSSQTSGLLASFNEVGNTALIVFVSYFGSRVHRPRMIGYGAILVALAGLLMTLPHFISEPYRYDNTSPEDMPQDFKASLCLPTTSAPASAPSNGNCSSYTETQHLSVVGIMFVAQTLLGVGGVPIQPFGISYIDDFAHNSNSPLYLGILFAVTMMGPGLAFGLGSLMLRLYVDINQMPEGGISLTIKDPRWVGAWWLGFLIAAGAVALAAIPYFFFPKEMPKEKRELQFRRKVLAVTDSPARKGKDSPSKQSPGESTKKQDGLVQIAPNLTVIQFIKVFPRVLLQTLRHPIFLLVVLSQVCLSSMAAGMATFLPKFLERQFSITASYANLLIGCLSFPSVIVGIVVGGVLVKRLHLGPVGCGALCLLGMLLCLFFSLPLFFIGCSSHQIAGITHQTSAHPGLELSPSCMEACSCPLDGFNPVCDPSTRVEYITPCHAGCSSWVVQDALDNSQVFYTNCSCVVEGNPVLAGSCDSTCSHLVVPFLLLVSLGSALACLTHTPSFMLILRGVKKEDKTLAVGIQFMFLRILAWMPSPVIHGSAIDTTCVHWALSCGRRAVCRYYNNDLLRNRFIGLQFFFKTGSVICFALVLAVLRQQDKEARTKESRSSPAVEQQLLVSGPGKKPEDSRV
Outline: (§1)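 Confluent cells were washed in PBS, then given 1 µM [3H]-E2 17G (OATP1B1, OATP1B3 HEK293) or 1 µM [3H]-E1S (OATP2B1 MDCKII) with 10 µM compound in HBSS pH 7.4 for 3 min at 37°C. Uptake into mock or parental cells was subtracted after protein normalization. Results are % vehicle, mean ± SD of at least three experiments in triplicate.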

[2] = molecular target: T2, Solute carrier organic anion transporter family member 1B1 (Homo sapiens, UniProt Q9Y6L6); assay: Inhibition of OATP1B1 (unknown origin) expressed in HEK293 cells assessed as reduction of [3H]estradiol-17beta-glucuronide uptake at 10 uM after 3 mins by beta-counting; assay type: ADME, cell-based; settings: hek293, 0.05 h; outline: as §1
T2 sequence (Q9Y6L6 whole entry): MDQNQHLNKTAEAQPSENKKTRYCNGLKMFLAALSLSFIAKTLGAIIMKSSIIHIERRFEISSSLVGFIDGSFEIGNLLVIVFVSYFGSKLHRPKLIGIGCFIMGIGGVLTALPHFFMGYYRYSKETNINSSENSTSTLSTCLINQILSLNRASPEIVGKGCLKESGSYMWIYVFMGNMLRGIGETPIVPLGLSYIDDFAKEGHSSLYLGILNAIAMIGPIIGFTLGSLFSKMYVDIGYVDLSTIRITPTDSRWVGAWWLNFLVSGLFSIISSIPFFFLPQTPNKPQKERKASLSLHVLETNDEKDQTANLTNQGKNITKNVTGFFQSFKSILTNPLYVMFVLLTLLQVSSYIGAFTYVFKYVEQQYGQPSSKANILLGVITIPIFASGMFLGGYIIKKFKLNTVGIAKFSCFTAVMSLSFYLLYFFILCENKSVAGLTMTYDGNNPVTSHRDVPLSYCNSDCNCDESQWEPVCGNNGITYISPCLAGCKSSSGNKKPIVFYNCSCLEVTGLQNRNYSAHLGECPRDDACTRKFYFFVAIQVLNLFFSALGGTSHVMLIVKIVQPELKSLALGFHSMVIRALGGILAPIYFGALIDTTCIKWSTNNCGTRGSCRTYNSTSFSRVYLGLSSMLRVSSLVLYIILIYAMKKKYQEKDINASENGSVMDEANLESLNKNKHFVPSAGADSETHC

[3] = molecular target: T3, Solute carrier organic anion transporter family member 1B3 (Homo sapiens, UniProt Q9NPD5); assay: Inhibition of OATP1B3 (unknown origin) expressed in HEK293 cells assessed as reduction of [3H]estradiol-17beta-glucuronide uptake at 10 uM after 3 mins by beta-counting; assay type: ADME, cell-based; settings: hek293, 0.05 h; outline: as §1
T3 sequence (Q9NPD5 whole entry): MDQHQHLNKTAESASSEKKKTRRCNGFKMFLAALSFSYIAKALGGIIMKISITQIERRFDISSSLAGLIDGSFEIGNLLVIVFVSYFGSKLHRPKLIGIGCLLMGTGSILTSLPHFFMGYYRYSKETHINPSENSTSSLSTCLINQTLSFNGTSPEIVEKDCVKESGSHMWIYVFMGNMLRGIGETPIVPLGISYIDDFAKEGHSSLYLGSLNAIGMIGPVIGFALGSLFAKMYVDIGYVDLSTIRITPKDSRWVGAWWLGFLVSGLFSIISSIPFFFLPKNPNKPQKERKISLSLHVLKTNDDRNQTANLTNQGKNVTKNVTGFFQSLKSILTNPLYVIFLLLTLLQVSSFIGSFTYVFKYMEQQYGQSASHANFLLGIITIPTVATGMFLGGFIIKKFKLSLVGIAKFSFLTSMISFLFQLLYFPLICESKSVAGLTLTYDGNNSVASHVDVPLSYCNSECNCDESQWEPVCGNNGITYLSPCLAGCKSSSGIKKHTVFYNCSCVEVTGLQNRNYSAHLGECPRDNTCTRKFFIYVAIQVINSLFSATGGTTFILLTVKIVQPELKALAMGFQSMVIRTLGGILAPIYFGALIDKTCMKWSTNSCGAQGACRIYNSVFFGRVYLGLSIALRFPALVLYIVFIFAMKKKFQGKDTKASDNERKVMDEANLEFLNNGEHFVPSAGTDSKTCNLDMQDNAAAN

[4] = molecular target: T1, Solute carrier organic anion transporter family member 2B1; assay: Inhibition of OATP2B1 (unknown origin) expressed in MDCK2 cells assessed as reduction of [3H]estrone-3-sulfate uptake after 3 mins by beta-counting; assay type: ADME, cell-based, MDCK-II
Outline: (§2)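 Transfected HEK293 (G418) or MDCKII (hygromycin B) cells were co-incubated with 0-100 µM compound and [3H]-E2 17G (1 µM, 0.25 µCi/ml; OATP1B1, OATP1B3) or [3H]-E1S (1 µM; OATP2B1) in HBSS pH 7.4, 3 min at 37°C. OATP-negative uptake was subtracted, and results expressed as % vehicle. Two experiments were run in duplicate. IC50 came from non-linear dose-response fits.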

[5] = molecular target: T2, Solute carrier organic anion transporter family member 1B1; assay: Inhibition of OATP1B1 (unknown origin) expressed in HEK293 cells assessed as reduction of [3H]estradiol-17beta-glucuronide uptake after 3 mins by beta-counting; assay type: ADME, cell-based; outline: as §2
[6] = molecular target: T3, Solute carrier organic anion transporter family member 1B3; assay: Inhibition of OATP1B3 (unknown origin) expressed in HEK293 cells assessed as reduction of [3H]estradiol-17beta-glucuronide uptake after 3 mins by beta-counting; assay type: ADME, cell-based; outline: as §2

COc1cc([C@H]2Oc3ccc([C@H]4Oc5cc(O)cc(O)c5C(=O)[C@@H]4O)cc3O[C@@H]2CO)ccc1O [ISOSILYBIN A]
inhibition (INH) [1]: Active | inhibition (INH) [2]: Active

COc1cc([C@@H]2Oc3ccc([C@H]4Oc5cc(O)cc(O)c5C(=O)[C@@H]4O)cc3O[C@H]2CO)ccc1O [ISOSILYBIN B]
inhibition (INH) [1]: Active | inhibition (INH) [3]: Active | inhibition (INH) [2]: Active

COc1cc(C2Oc3c(O)cc([C@H]4Oc5cc(O)cc(O)c5C(=O)[C@@H]4O)cc3C2CO)ccc1O (stereo partly drawn) [SILICRISTIN]
inhibition (INH) [1]: Active | IC50 [4]: 3.6 µM | IC50 [5]: 9 µM | IC50 [6]: 36.4 µM | inhibition (INH) [2]: Not Active

COc1cc([C@@H]2[C@H]3CO[C@@]4(O)C(=O)[C@@H]2C=C([C@H]2Oc5cc(O)cc(O)c5C(=O)[C@@H]2O)[C@@H]34)ccc1O [SILIDIANIN]
inhibition (INH) [1]: Active | inhibition (INH) [3]: Active | inhibition (INH) [2]: Active
